Calls of active or inactive are those of the source. The calls are words filed in the database; no cut-off is given here.
Columns and labels:
NRK-52E [1] = assay: Cytotoxicity against rat NRK-52E cells assessed as reduction in cell viability at 1 to 50 uM pretreated with 33 mM glucose for 6 hrs followed by compound addition and measured after 24 hrs by Alamar blue dye based microplate reader analysis; assay type: toxicity; conditions: dose 1-50 µM
How it was run: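 Alamar blue assay in NRK-52E cells grown in high-glucose DMEM with 10% FBS at 37 °C, 5% CO2. At 80-90% confluency, cells got 33 mM glucose for 6 h, then compound at 1-50 μM (vehicle 0.1% DMSO + 1XPBS) for 24 h. Dye incubation 4 h; OD read at 570 and 600 nm. Viability expressed as the absorbance ratio to the vehicle control.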

[2] = target: T1, Sodium/glucose cotransporter 2 (Rattus norvegicus, UniProt P53792); assay: Inhibition of SGLT2-mediated glucose uptake in rat NRK-52E cells assessed as reduction in glucose uptake preincubated with 33 mM glucose for 6 hrs followed by compound addition and measured after 24 hrs by fluorescence based microplate reader analysis; assay type: cell-based
T1 sequence (P53792 whole entry): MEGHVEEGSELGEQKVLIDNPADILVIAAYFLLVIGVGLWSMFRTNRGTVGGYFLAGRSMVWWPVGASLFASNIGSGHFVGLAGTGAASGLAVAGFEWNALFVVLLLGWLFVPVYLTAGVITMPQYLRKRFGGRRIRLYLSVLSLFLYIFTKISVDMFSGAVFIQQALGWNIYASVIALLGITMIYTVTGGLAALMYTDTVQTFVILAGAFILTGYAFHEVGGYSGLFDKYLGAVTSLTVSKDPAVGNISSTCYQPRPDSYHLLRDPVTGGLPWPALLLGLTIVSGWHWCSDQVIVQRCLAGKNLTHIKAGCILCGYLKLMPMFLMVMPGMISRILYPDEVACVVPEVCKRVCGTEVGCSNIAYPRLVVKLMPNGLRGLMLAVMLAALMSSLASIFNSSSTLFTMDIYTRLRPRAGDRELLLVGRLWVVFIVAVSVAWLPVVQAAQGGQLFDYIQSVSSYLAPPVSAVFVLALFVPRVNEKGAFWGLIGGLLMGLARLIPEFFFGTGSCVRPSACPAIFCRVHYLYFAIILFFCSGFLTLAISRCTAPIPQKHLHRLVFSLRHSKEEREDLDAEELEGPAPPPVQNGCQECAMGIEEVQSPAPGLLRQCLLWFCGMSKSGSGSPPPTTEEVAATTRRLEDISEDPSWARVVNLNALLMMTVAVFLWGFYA
How it was run: (§1)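 6-NBDG uptake in NRK-52E cells seeded at 1×10^4/well, exposed to 33 mM glucose for 6 h, then to compound (1, 5, 10 μM; dose series 100 nM-10 μM; vehicle 0.1% DMSO + 1XPBS) for 24 h. Cells were rinsed in Na+-free buffer and given 20 μM 6-NBDG in Na+ or Na+-free HEPES buffer (pH 7.4) for 20 min at 37 °C. After lysis in 1% Triton X (pH 10) plus DMSO, fluorescence was read at 470/540 nm. Results are fold change vs control; n = 3.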

[3] = target: T2, Sodium/glucose cotransporter 2 (Rattus norvegicus) (UniProt P53792); assay: Inhibition of SGLT2-mediated glucose uptake in rat NRK-52E cells assessed as reduction in glucose uptake at 1 to 10 uM preincubated with 33 mM glucose for 6 hrs followed by compound addition and measured after 24 hrs by fluorescence based microplate reader analysis; assay type: cell-based; conditions: dose 1-10 µM; how it was run: as §1
T2 sequence (whole entry): T1 sequence (P53792 whole entry)

[4] = target: T2, Sodium/glucose cotransporter 2 (Rattus norvegicus); assay: Inhibition of SGLT2-mediated glucose uptake in rat NRK-52E cells assessed as fold decrease in reduction of glucose uptake at 1 uM preincubated with 33 mM glucose for 6 hrs followed by compound addition and measured after 24 hrs by fluorescence based microplate reader analysis relative to glucose alone; assay type: cell-based; how it was run: as §1
[5] = target: T2, Sodium/glucose cotransporter 2 (Rattus norvegicus); assay: Inhibition of SGLT2-mediated glucose uptake in rat NRK-52E cells assessed as reduction in glucose uptake by measuring fold change at 500 nM preincubated with 33 mM glucose for 6 hrs followed by compound addition and measured after 24 hrs by fluorescence based microplate reader analysis; assay type: cell-based; how it was run: as §1
NRK-52E [6] = assay: Downregulation of SGLT2 protein expression in glucose-induced rat NRK-52E cells at 1 to 5 uM by Western blotting analysis; assay type: functional, cell-based; conditions: dose 1-5 µM
How it was run: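 NRK-52E cells got 33 mM glucose for 6 h, then compound for 24 h, and were lysed in RIPA with protease/phosphatase inhibitors; protein was measured by BCA. Samples of about 20-30 μg were run on 10% SDS-PAGE and transferred to nitrocellulose. Blots were blocked in 1% BSA, probed with anti-SGLT2 (1:1000) overnight at 4 °C, then HRP anti-rabbit (1:1000) for 2 h, and detected by ECL with densitometry. β-actin served as loading control; three repeats.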

NRK-52E [7] = assay: Effect of SGLT1 protein expression in glucose-induced rat NRK-52E cells at 1 to 5 uM by Western blotting analysis; assay type: functional, cell-based; conditions: dose 1-5 µM
NRK-52E [8] = assay: Inhibition of ROS generation in rat NRK-52E cells assessed as reduction in intracellular ROS generation at […] preincubated with glucose for 6 hrs followed by compound addition and measured after 24 hrs by DCFDA staining based spectrofluorometric analysis relative to glucose alone; assay type: functional, cell-based
How it was run: (§2)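 NRK-52E cells in 24-well plates got 33 mM glucose for 6 h, then compound at 100 nM-10 μM (vehicle 0.1% DMSO + 1XPBS) for 24 h. Cells were loaded with 10 μM H2DCFDA for 30 min at 37 °C in the dark, lysed with 1% Triton X-100 and DMSO. Fluorescence was read at 480/530 nm in triplicate; the glucose-only signal was set as 100%.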

Mitochondrial membrane = assay: Restoration of mitochondrial membrane depolarization in glucose induced rat NRK-52E cells assessed as increase in green fluorescence intensity at […] pretreated with glucose for 6 hrs followed by compound addition and measured after 24 hrs by rhodamine-123 staining based cytofluorimetric analysis; assay type: cell membranes
How it was run: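 NRK-52E cells (2×10^5/well) received 33 mM glucose for 6 h, then compound at 500 nM, 1 or 5 μM for 24 h. They were stained with 200 ng/mL rhodamine 123 for 30 min at 37 °C, washed, and analysed by flow cytometry.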

NRK-52E [9] = assay: Downregulation of NOX-4 expression in glucose induced rat NRK-52E cells at 1 to 5 uM by Western blotting analysis; assay type: functional, cell-based; conditions: dose 1-5 µM
NRK-52E [10] = assay: Inhibition of NF-kappaB activation in glucose induced rat NRK-52E cells at 0.005 to 5 uM by Western blotting analysis; assay type: cell-based; conditions: dose 0.005-5 µM
NRK-52E [11] = assay: Downregulation of IL-6 expression in glucose induced rat NRK-52E cells at 0.005 to 5 uM by Western blotting analysis; assay type: functional, cell-based; conditions: dose 0.005-5 µM
NRK-52E [12] = assay: Downregulation of TGF-beta1 expression in glucose induced rat NRK-52E cells at 0.005 to 5 uM by Western blotting analysis; assay type: functional, cell-based; conditions: dose 0.005-5 µM
NRK-52E [13] = assay: Inhibition of fibronectin expression in glucose induced rat NRK-52E cells at 0.005 to 5 uM by Western blotting analysis; assay type: functional, cell-based; conditions: dose 0.005-5 µM
NRK-52E [14] = assay: Inhibition of collagen-IV expression in glucose induced rat NRK-52E cells at 0.005 to 5 uM by Western blotting analysis; assay type: functional, cell-based; conditions: dose 0.005-5 µM
NRK-52E [15] = assay: Inhibition of ROS generation in rat NRK-52E cells assessed as reduction in intracellular ROS generation at 0.25 to 10 uM preincubated with glucose for 6 hrs followed by compound addition and measured after 24 hrs by DCFDA staining based spectrofluorometric analysis; assay type: functional, cell-based; conditions: dose 0.25-10 µM; how it was run: as §2
NRK-52E [16] = assay: Induction of AMPK phosphorylation in glucose induced rat NRK-52E cells at 1 to 5 uM by Western blotting analysis; assay type: cell-based; conditions: filed as activator, dose 1-5 µM

With `CC(=O)O[C@H]1CC[C@@]2(C)C(=CC[C@@H]3[C@@H]2CC[C@]2(C)c4c(cnc5cc(-c6ccc(Br)cc6)nn45)C[C@@H]32)C1` the Activity (NRK-52E [1]) was “Non-toxic”.
With `Cc1ccc([C@@H]2O[C@H](CO)[C@@H](O)[C@H](O)[C@H]2O)cc1Cc1ccc(-c2ccc(F)cc2)s1` [CANAGLIFLOZIN ANHYDROUS] the IC50 [2] was 2.35 nM.
`C[C@]12CC[C@H](O)CC1=CC[C@@H]1[C@@H]2CC[C@]2(C)c3c(cnc4nc5cc(Cl)ccc5n34)C[C@@H]12` was tested, and the Activity (NRK-52E [1]) was “Non-toxic”.
`C[C@]12CC[C@H](O)CC1=CC[C@@H]1[C@@H]2CC[C@]2(C)c3c(cnc4nc5ccccc5n34)C[C@@H]12` was tested, and the Activity (NRK-52E [1]) was “Non-toxic”, the inhibition [3] was “Active” and the fold change (FC) [4] was 2. For the same compound, the IC50 [2] was 2.91 nM, the fold change (FC) [5] was 1.4 and the Activity (NRK-52E [6]) was “Active”. For the same compound, the Activity (NRK-52E [7]) was “inactive”, the inhibition (NRK-52E [8]) was “Active” and the Activity (Mitochondrial membrane) was “Active”. For the same compound, the Activity (NRK-52E [9]) was “Active”, the inhibition (NRK-52E [10]) was “Active” and the Activity (NRK-52E [11]) was “Active”. For the same compound, the Activity (NRK-52E [12]) was “Active”, the inhibition (NRK-52E [13]) was “Active” and the inhibition (NRK-52E [14]) was “Active”. For the same compound, the inhibition (NRK-52E [15]) was “Active; Significant Decrease Observed” and the Activity (NRK-52E [16]) was “Active”.
With `CC(=O)O[C@H]1CC[C@@]2(C)C(=CC[C@@H]3[C@@H]2CC[C@]2(C)c4c(cnc5cc(-c6ccccc6)nn45)C[C@@H]32)C1` the Activity (NRK-52E [1]) was “Non-toxic”.
`CC(=O)O[C@H]1CC[C@@]2(C)C(=CC[C@@H]3[C@@H]2CC[C@]2(C)c4c(cnc5nc6ccccc6n45)C[C@@H]32)C1` was tested, and the Activity (NRK-52E [1]) was “Non-toxic”.
With `C[C@]12CC[C@H](O)CC1=CC[C@@H]1[C@@H]2CC[C@]2(C)c3c(cnc4cc(-c5ccc(Br)cc5)nn34)C[C@@H]12` the Activity (NRK-52E [1]) was “Non-toxic”.
With `CC(=O)O[C@H]1CC[C@@]2(C)C(=CC[C@@H]3[C@@H]2CC[C@]2(C)c4c(cnc5cc(-c6ccc(Cl)cc6)nn45)C[C@@H]32)C1` the Activity (NRK-52E [1]) was “Non-toxic”.
For `CC(=O)O[C@H]1CC[C@@]2(C)C(=CC[C@@H]3[C@@H]2CC[C@]2(C)c4c(cnc5nc6ccc(Cl)cc6n45)C[C@@H]32)C1`, the Activity (NRK-52E [1]) was “Non-toxic”.
`C[C@]12CC[C@H](O)CC1=CC[C@@H]1[C@@H]2CC[C@]2(C)c3c(cnc4cc(-c5ccccc5)nn34)C[C@@H]12` was tested, and the Activity (NRK-52E [1]) was “Non-toxic”.
With `CC(=O)O[C@H]1CC[C@@]2(C)C(=CC[C@@H]3[C@@H]2CC[C@]2(C)c4c(cnc5c(C#N)cnn45)C[C@@H]32)C1` the Activity (NRK-52E [1]) was “Non-toxic”.
With `C[C@]12CC[C@H](O)CC1=CC[C@@H]1[C@@H]2CC[C@]2(C)c3c(cnc4nc5c(Cl)cccc5n34)C[C@@H]12` the Activity (NRK-52E [1]) was “Non-toxic”.
For `CC(=O)O[C@H]1CC[C@@]2(C)C(=CC[C@@H]3[C@@H]2CC[C@]2(C)c4c(cnc5nc6cc(Cl)ccc6n45)C[C@@H]32)C1`, the Activity (NRK-52E [1]) was “Non-toxic”.
`COc1cccc2nn3c4c(cnc3c12)C[C@H]1[C@@H]2CC=C3C[C@@H](O)CC[C@]3(C)[C@H]2CC[C@]41C` was tested, and the Activity (NRK-52E [1]) was “Non-toxic” and the inhibition [3] was “inactive”.
For `CC(=O)O[C@H]1CC[C@@]2(C)C(=CC[C@@H]3[C@@H]2CC[C@]2(C)c4c(cnc5nc6c(Cl)cccc6n45)C[C@@H]32)C1`, the Activity (NRK-52E [1]) was “Non-toxic”.
In the case of `COc1cccc2nn3c4c(cnc3c12)C[C@H]1[C@@H]2CC=C3C[C@@H](OC(C)=O)CC[C@]3(C)[C@H]2CC[C@]41C`, the Activity (NRK-52E [1]) is reported as “Non-toxic” and the inhibition [3] is reported as “inactive”.
With `C[C@]12CC[C@H](O)CC1=CC[C@@H]1[C@@H]2CC[C@]2(C)c3c(cnc4cc(-c5ccc(Cl)cc5)nn34)C[C@@H]12` the Activity (NRK-52E [1]) was “Non-toxic”.
